40 compounds from ChEMBL document CHEMBL4665666, “Discovery and characterization of trypanocidal cysteine protease inhibitors from the 'malaria box'” (Eur J Med Chem, 2019) can be followed below.

By inhibition is commonly meant the share of the control response that was lost under treatment.

For assay [1], the target named is Cruzipain (Trypanosoma cruzi) (UniProt P25779). As to the kind of experiment: Inhibition of recombinant Trypanosoma cruzi cruzain at 5 uM using Z-FR-AMC as substrate and measured at 12 sec interval for 5 mins without preincubation by fluorimetric analysis relative to control. The method, boiled down:
(§1)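 Recombinant rhodesain or cruzain (1 nM) in 0.1 M sodium acetate pH 5.5, 0.01% Triton X-100, 1 mM β-mercaptoethanol. Compound at a single concentration, either without or after 10 min enzyme pre-incubation. Inhibition is relative to DMSO, with E-64 as positive control. Done in duplicate (primary screen) or triplicate.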

Assay [2] concerns the target Rhodesain (Trypanosoma brucei rhodesiense) (UniProt Q95PM0). Put plainly: Inhibition of recombinant Trypanosoma brucei rhodesain expressed in Pichia pastoris at 5 uM using Z-FR-AMC as substrate and measured at 12 sec interval for 5 mins without preincubation by fluorimetric analysis relative to control. The procedure, abridged: as §1
Assay [3] shares this target. As to the kind of experiment: Inhibition of recombinant Trypanosoma brucei rhodesain expressed in Pichia pastoris at 5 uM using Z-FR-AMC as substrate preincubated for 10 mins followed by substrate addition and measured at 12 sec interval for 5 mins by fluorimetric analysis relative to control. The conditions noted are these: time 15.0 min. The procedure, abridged:
as §1

The target in assay [4] is Cruzipain (Trypanosoma cruzi) (UniProt P25779). Put plainly: Inhibition of recombinant Trypanosoma cruzi cruzain at 5 uM using Z-FR-AMC as substrate preincubated for 10 mins followed by substrate addition and measured at 12 sec interval for 5 mins by fluorimetric analysis relative to control. The conditions noted are these: time 15.0 min. The procedure, abridged:
as §1

Each structure is given as a SMILES string.

Chain of Cruzipain (Trypanosoma cruzi) (P25779 123-467 limits assumed): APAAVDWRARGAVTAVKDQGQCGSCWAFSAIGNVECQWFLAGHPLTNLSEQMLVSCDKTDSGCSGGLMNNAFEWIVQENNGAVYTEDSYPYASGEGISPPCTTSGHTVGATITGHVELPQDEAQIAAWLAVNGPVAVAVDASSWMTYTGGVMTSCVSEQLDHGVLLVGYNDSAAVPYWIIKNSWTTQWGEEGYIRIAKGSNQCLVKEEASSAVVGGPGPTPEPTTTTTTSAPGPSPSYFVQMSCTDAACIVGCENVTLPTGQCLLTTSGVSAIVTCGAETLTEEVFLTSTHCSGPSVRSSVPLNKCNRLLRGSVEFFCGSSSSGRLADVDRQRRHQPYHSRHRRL
Chain of Rhodesain (Trypanosoma brucei rhodesiense) (Q95PM0 1-450): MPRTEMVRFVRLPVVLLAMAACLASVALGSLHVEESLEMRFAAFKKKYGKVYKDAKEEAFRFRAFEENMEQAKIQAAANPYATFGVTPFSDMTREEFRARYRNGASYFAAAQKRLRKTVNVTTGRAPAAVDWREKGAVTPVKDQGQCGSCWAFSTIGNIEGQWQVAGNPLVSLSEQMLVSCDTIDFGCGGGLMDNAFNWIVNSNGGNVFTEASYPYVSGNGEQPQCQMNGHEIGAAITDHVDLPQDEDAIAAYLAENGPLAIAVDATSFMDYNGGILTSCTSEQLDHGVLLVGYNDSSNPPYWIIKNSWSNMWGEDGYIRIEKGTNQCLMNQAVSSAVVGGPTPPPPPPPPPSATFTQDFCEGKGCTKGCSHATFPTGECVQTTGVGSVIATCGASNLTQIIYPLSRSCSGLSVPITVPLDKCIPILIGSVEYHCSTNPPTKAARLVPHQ

Regarding `COc1ccc(/C=C2/SC(Nc3ccc(F)cc3)=NC2=O)c(OC)c1`, the inhibition in assay [1] amounted to 29.3%; in assay [2], 21.4%; in assay [3] it was 54.8%; in assay [4] it was 54.4%.
Taken in the same sequence, the figures for `Cc1ccccc1OCCSc1nc2ccc(NC(=O)c3ccccc3)cc2s1` were 52.3%, 48.3%, 59% and 76.7%.
For `CCN(CC)CCNc1ncnc2c1[nH]c1ccc(Br)cc12` the same measures were 57%, 27.5%, 2.7% and 28.5%.
For `O=C(O)C1Cc2c([nH]c3ccccc23)C(c2ccc(Cl)cc2Cl)N1` (stereo not given), the inhibition was determined as 5% in assay [1], 0.7% in assay [2], 78.6% in assay [3] and 9.5% in assay [4].
In the case of `Oc1ccc(C(=C(Cl)Cl)c2ccc(O)cc2)cc1`, the inhibition was determined as 31.1% in assay [1], 22.6% in assay [2], 62.1% in assay [3] and 60.5% in assay [4].
For `O=C(CSc1ccc2nnc(-c3cccc(F)c3)n2n1)Nc1ccc2c(c1)OCO2` the same measures were 10.2%, 10.3%, 61.6% and 67.7%.
For `CCOc1ccc(C2N(C)c3ccccc3N2C)cc1` the same measures were 21.8%, 30.3%, 57.7% and 48.3%.
As to `O=C1c2ccccc2-c2nnc(-c3ccc(Br)cc3)cc21`, the inhibition in assay [1] was 47.8%; in assay [2] it was 32.7%; in assay [3], 68.8%; in assay [4], 96.3%.
On to `CCc1ccc(Nc2cc(C)c3ccc(O)cc3n2)cc1`, for which the inhibition was found to be 32.8% in assay [1], 36.5% in assay [2], 38.1% in assay [3] and 55% in assay [4].
With `CN(N=O)C1=C(NC2CCCCC2)C(=O)c2ccccc2C1=O`, the inhibition in assay [1] was found to be 34.8%; in assay [2] it was 38.7%; in assay [3], 39.5%; in assay [4], 68.2%.
For `COc1ccc(C(=O)NC(c2ccc(Cl)cc2Cl)c2cc(Cl)c3cccnc3c2O)cc1` (stereo not given) the same measures were 77.6%, 27.9%, 20.2% and 49.5%.
As to `COc1ccc(OC)c(C2C3=C(CC(C)(C)CC3=O)N(c3ccc(Cl)c(Cl)c3)C3=C2C(=O)CC(C)(C)C3)c1`, the inhibition in assay [1] was found to be 28.5%; in assay [2], 16.6%; in assay [3], 53.3%; in assay [4] it was 72%.
For `CCC(C)NCC(O)(c1ccc(Cl)cc1)c1ccc(Cl)cc1` (stereo not given) the same measures were 32%, 29.1%, 80.9% and 67.2%.
Taken in the same sequence, the figures for `COc1ccc(-c2nc3cc(Cc4ccc5[nH]c(-c6ccc(OC)cc6)nc5c4)ccc3[nH]2)cc1` were 100%, 98.6%, 98.7% and 79.9%.
Taken in the same sequence, the figures for `Nc1ccc(-c2nc3cc(Oc4ccc(Oc5ccc6[nH]c(-c7ccc(N)cc7)nc6c5)cc4)ccc3[nH]2)cc1` were 88.6%, 13.3%, 78.2% and 91.5%.
As for `Cc1ccc(N2C(=O)C3C(C2=O)C2(c4ccccc4)C(=O)C3(c3ccccc3)C(c3ccccc3)=C2c2ccccc2)cc1` (stereo not given), the inhibition in assay [1] was 9.2%; in assay [2], 22.3%; in assay [3], 56.3%; in assay [4] it was 33.6%.
Taken in the same sequence, the figures for `CC(C)OCc1cc(CN2CCN(c3cccc(Cl)c3)CC2)c(O)c2ncccc12` were 49%, 8.3%, 83.7% and 98.2%.
For `Cc1ccc(Nc2nc(-c3ccccn3)cs2)cc1` the same measures were 17.3%, 4.7%, 80.9% and 19.8%.
Taken in the same sequence, the figures for `COc1ccc(C2c3ccc4ccccc4c3Oc3ncn(CCCn4ccnc4)c(=N)c32)cc1OC` (stereo not given) were 41.8%, 33.4%, 41% and 59.5%.
As for `Clc1ccc2[nH]c3c(NCCCN4CCOCC4)ncnc3c2c1`, the inhibition in assay [1] stood at 67%; in assay [2], 48.9%; in assay [3], 72.9%; in assay [4], 62.5%.
For `COc1nc(Nc2ccc(C(C)C)cc2)nc(OC)n1`, the inhibition in assay [1] came out at 16.8%; in assay [2] it was 25.9%; in assay [3] it was 53.8%; in assay [4] it was 44.2%.
Taken in the same sequence, the figures for `COc1ccc(NC(=O)C2c3ccccc3C(=O)N(CC(C)C)C2c2cccs2)cc1` (stereo not given) were 3.3%, 0.1%, 78.7% and 0%.
With `CCOc1ccccc1CNC(=O)C1c2ccccc2C(=O)N(CC(C)C)C1c1cccs1` (stereo not given), the inhibition in assay [1] is 45.6%; in assay [2], 34.3%; in assay [3], 71.4%; in assay [4], 55.7%.
For `CCCCCn1c(=N)n(CC(O)COc2cccc(C)c2)c2ccccc21` (stereo not given) the same measures were 55.2%, 40.2%, 69.9% and 87.2%.
Taken in the same sequence, the figures for `COc1cccc(C(=O)NC(c2ccc(C)cc2)c2cc(Cl)c3cccnc3c2O)c1` (stereo not given) were 8.7%, 31.4%, 43.9% and 54.5%.
Taken in the same sequence, the figures for `Fc1ccc2[nH]c3c(NCCCN4CCOCC4)ncnc3c2c1` were 50.7%, 17.6%, 41.6% and 63.9%.
Take `COc1cc(OC)c(N(C)C(=O)c2cc3c(s2)-c2ccccc2S(=O)(=O)C3)cc1Cl`: the inhibition in assay [1] worked out at 6.4%; in assay [2], 20.7%; in assay [3], 57.9%; in assay [4], 38.1%.
Taken in the same sequence, the figures for `COc1ccc(/C=C2/SC(=Nc3ccccc3)NC2=O)cc1` were 43.1%, 35.6%, 70.5% and 73.8%.
For `COc1ccc(CNC(=O)c2cc3c(=O)n4ccccc4nc3n(CCc3ccccc3)c2=N)cc1` the same measures were 45.7%, 43.5%, 66.9% and 69.9%.
Taken in the same sequence, the figures for `O=C(Nc1ccc(-c2nc3ccccc3[nH]2)cc1)c1ccc(Cl)c(Cl)c1` were 17.4%, 42.8%, 18.3% and 86.9%.
Turning to `Nc1ccc(-c2nc3cc(Cc4ccc5[nH]c(-c6ccc(N)cc6)nc5c4)ccc3[nH]2)cc1`, the inhibition in assay [1] is 20.2%; in assay [2], 86.6%; in assay [3], 90.1%; in assay [4], 98.2%.
For `COc1ccccc1C(=O)ON=C(N)Cc1cccc2ccccc12` the same measures were 32%, 1.4%, 54.3% and 54.9%.
Taken in the same sequence, the figures for `O=C(c1ccccc1F)N(Cc1ccc(Cl)cc1)c1ccccn1` were 40.7%, 45.8%, 75% and 91.6%.
`O=C(Nc1ccc(-c2nc3cc(NC(=O)c4ccc(Cl)cc4)ccc3[nH]2)cc1)c1ccc(Cl)cc1`: the inhibition in assay [1] is 15%; in assay [2] it was 4.6%; in assay [3], 56.1%; in assay [4], 35.3%.
For `COc1cc2c3cc1Oc1c(OC)c(OC)cc4c1C(Cc1ccc(O)c(c1)Oc1ccc(cc1)CC3N(C)CC2)N(C)CC4` (stereo not given) the same measures were 22.4%, 19.7%, 51.4% and 41.7%.
For `CCOC(=O)c1cnc2ccc(CC)cc2c1O` the same measures were 6%, 0%, 52.4% and 5.8%.
For `Cn1c(=O)c2cc(C(=O)NCCCN3CCCCCC3)sc2c2ccccc21` the same measures were 22.9%, 22.4%, 41.3% and 50.5%.
For `CC(O)(c1ccc(Cl)cc1)C(CN1CCCCC1)c1ccccc1` (stereo not given), the inhibition in assay [1] is 11.9%; in assay [2] it was 13.9%; in assay [3], 50.4%; in assay [4] it was 54.1%.
For `Cc1ccnc(NC(c2cccc(OCc3ccccc3)c2)c2ccc3cccnc3c2O)c1` (stereo not given) the same measures were 6.7%, 0%, 16.2% and 51.3%.
For `O=C(NC1CCN(Cc2ccccc2)CC1)c1cc(-c2ccncc2)nc2ccc(Cl)cc12` the same measures were 15.2%, 20.9%, 41.2% and 56.5%.
